From ChEMBL document CHEMBL4304743, “Discovery of ( E)- N1-(3-Fluorophenyl)- N3-(3-(2-(pyridin-2-yl)vinyl)-1 H-indazol-6-yl)malonamide (CHMFL-KIT-033) as a Novel c-KIT T670I Mutant Selective Kinase Inhibitor for Gastrointestinal Stromal Tumors (GISTs)” (J Med Chem, 2019)

What was measured:
[1] = tested on: Mast/stem cell growth factor receptor Kit (Homo sapiens), P10721 [T670I]; test: Inhibition of TEL fused c-KIT T670I mutant (unknown origin) transfected in mouse BAF3 cells assessed as growth inhibition after 72 hrs by CCK8 assay; type: cell-based
Chain of Mast/stem cell growth factor receptor Kit (Homo sapiens), P10721 [T670I] (P10721 whole entry T670I, the tested form may be a part): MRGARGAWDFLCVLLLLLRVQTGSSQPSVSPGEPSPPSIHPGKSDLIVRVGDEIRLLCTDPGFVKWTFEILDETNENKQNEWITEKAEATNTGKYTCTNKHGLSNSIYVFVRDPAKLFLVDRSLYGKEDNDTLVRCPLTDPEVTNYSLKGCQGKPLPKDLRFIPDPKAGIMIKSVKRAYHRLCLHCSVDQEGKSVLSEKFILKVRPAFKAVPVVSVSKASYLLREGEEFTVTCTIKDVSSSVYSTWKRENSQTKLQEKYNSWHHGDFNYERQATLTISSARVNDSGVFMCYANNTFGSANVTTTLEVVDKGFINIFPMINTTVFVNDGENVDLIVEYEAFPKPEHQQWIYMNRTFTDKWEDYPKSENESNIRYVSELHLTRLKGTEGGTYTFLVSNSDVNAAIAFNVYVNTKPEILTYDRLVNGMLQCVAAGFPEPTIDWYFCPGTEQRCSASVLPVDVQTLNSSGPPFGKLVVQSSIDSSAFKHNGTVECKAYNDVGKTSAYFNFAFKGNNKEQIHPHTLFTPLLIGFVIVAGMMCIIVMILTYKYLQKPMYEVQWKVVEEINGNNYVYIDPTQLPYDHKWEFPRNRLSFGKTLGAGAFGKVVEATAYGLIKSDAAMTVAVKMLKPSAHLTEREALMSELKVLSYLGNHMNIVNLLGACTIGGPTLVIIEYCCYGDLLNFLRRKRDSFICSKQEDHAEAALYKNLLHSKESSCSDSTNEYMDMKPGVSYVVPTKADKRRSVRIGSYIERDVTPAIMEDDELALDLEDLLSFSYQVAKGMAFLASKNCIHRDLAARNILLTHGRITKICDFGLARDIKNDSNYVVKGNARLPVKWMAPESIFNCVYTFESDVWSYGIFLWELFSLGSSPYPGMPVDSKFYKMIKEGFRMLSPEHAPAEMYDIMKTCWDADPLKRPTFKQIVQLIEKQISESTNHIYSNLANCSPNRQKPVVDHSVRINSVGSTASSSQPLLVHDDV
Procedure, shortened: (§1)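 Tel-c-KIT-transformed BaF3 lines (IL-3 independent) kept in RPMI 1640 with 10% FBS, 2% L-glutamine and pen/strep. Cells at 1.5 to 5 × 10^4 cells/mL mixed with graded compound and incubated 72 h at 37 °C, 5% CO2. Viability by CCK-8 absorbance at 450 nm, normalized to DMSO. GI50 from dose–response fit.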

[2] = target: Mast/stem cell growth factor receptor Kit (Homo sapiens, UniProt P10721); test: Inhibition of wild type TEL fused c-KIT (unknown origin) transfected in mouse BAF3 cells assessed as growth inhibition after 72 hrs by CCK8 assay; type: cell-based; conditions: baf3, 72 h
Chain of Mast/stem cell growth factor receptor Kit (P10721 whole entry, the tested form may be a part): as the sequence (P10721 whole entry T670I, the tested form may be a part) above, with I670T counted along it
Procedure, shortened: (§2)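 IL-3 independent BaF3 cells stably expressing tel-c-KIT wt or tel-c-KIT T670I, grown in RPMI 1640 with 10% FBS, 2% L-glutamine, 37 °C, 5% CO2. Suspension cells at 1.5 to 5 × 10^4 cells/mL mixed with serial compound dilutions and incubated 72 h. Viability read by CCK-8 absorbance at 450 nm, normalized to DMSO; GI50 from curve fit. Selectivity is wt GI50 over T670I GI50.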

[3] = Antiproliferative activity in mouse BAF3 cells after 72 hrs by CCK8 assay; type: cell-based
Procedure, shortened: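 IL-3-independent BaF3 cells carrying tel-c-KIT constructs, grown in RPMI 1640 with 10% FBS. Cells at 1.5-5 × 10^4 cells/mL mixed directly with serial compound dilutions, 72 h at 37 °C, 5% CO2. CCK-8 read-out at 450 nm, normalized to DMSO; GI50 by curve fitting.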

[4] = Selectivity ratio, ratio of inhibition of wild type TEL fused c-KIT (unknown origin) transfected in mouse BAF3 cells assessed as growth inhibition to inhibition of TEL fused c-KIT T670I mutant (unknown origin) transfected in mouse BAF3 cells assessed as growth inhibition; parameters: species or system Homo sapiens; procedure, shortened: as §2
[5] = tested on: Mast/stem cell growth factor receptor Kit (Homo sapiens), P10721 [D816V]; test: Inhibition of TEL fused c-KIT D816V mutant (unknown origin) transfected in mouse BAF3 cells assessed as growth inhibition after 72 hrs by CCK8 assay; type: cell-based; procedure, shortened: as §1
Chain of Mast/stem cell growth factor receptor Kit (Homo sapiens), P10721 [D816V] (P10721 whole entry D816V, the tested form may be a part): as the sequence (P10721 whole entry T670I, the tested form may be a part) above, with I670T, D816V counted along it

[6] = tested on: Mast/stem cell growth factor receptor Kit (Homo sapiens), P10721 [A829P]; test: Inhibition of TEL fused c-KIT A829P mutant (unknown origin) transfected in mouse BAF3 cells assessed as growth inhibition after 72 hrs by CCK8 assay; type: cell-based; procedure, shortened: as §1
Chain of Mast/stem cell growth factor receptor Kit (Homo sapiens), P10721 [A829P] (P10721 whole entry A829P, the tested form may be a part): as the sequence (P10721 whole entry T670I, the tested form may be a part) above, with I670T, A829P counted along it

[7] = tested on: Mast/stem cell growth factor receptor Kit (Homo sapiens), P10721 [L576P]; test: Inhibition of TEL fused c-KIT L576P mutant (unknown origin) transfected in mouse BAF3 cells assessed as growth inhibition after 72 hrs by CCK8 assay; type: cell-based; procedure, shortened: as §1
Chain of Mast/stem cell growth factor receptor Kit (Homo sapiens), P10721 [L576P] (P10721 whole entry L576P, the tested form may be a part): as the sequence (P10721 whole entry T670I, the tested form may be a part) above, with L576P, I670T counted along it

[8] = tested on: Mast/stem cell growth factor receptor Kit (Homo sapiens), P10721 [N822K]; test: Inhibition of TEL fused c-KIT N822K mutant (unknown origin) transfected in mouse BAF3 cells assessed as growth inhibition after 72 hrs by CCK8 assay; type: cell-based; procedure, shortened: as §1
Chain of Mast/stem cell growth factor receptor Kit (Homo sapiens), P10721 [N822K] (P10721 whole entry N822K, the tested form may be a part): as the sequence (P10721 whole entry T670I, the tested form may be a part) above, with I670T, N822K counted along it

[9] = tested on: Mast/stem cell growth factor receptor Kit (Homo sapiens), P10721 [D820E]; test: Inhibition of TEL fused c-KIT D820E mutant (unknown origin) transfected in mouse BAF3 cells assessed as growth inhibition after 72 hrs by CCK8 assay; type: cell-based; procedure, shortened: as §1
Chain of Mast/stem cell growth factor receptor Kit (Homo sapiens), P10721 [D820E] (P10721 whole entry D820E, the tested form may be a part): as the sequence (P10721 whole entry T670I, the tested form may be a part) above, with I670T, D820E counted along it

[10] = tested on: Mast/stem cell growth factor receptor Kit (Homo sapiens), P10721 [V559D]; test: Inhibition of TEL fused c-KIT V559D mutant (unknown origin) transfected in mouse BAF3 cells assessed as growth inhibition after 72 hrs by CCK8 assay; type: cell-based; procedure, shortened: as §1
Chain of Mast/stem cell growth factor receptor Kit (Homo sapiens), P10721 [V559D] (P10721 whole entry V559D, the tested form may be a part): as the sequence (P10721 whole entry T670I, the tested form may be a part) above, with V559D, I670T counted along it

[11] = tested on: Mast/stem cell growth factor receptor Kit (Homo sapiens), P10721 [V559A]; test: Inhibition of TEL fused c-KIT V559A mutant (unknown origin) transfected in mouse BAF3 cells assessed as growth inhibition after 72 hrs by CCK8 assay; type: cell-based; procedure, shortened: as §1
Chain of Mast/stem cell growth factor receptor Kit (Homo sapiens), P10721 [V559A] (P10721 whole entry V559A, the tested form may be a part): as the sequence (P10721 whole entry T670I, the tested form may be a part) above, with V559A, I670T counted along it

[12] = tested on: Mast/stem cell growth factor receptor Kit (Homo sapiens), P10721 [V559D,V654A]; test: Inhibition of TEL fused c-KIT V654A/V559D double mutant (unknown origin) transfected in mouse BAF3 cells assessed as growth inhibition after 72 hrs by CCK8 assay; type: cell-based; procedure, shortened: as §1
Chain of Mast/stem cell growth factor receptor Kit (Homo sapiens), P10721 [V559D,V654A] (P10721 whole entry V559D/V654A, the tested form may be a part): as the sequence (P10721 whole entry T670I, the tested form may be a part) above, with V559D, V654A, I670T counted along it

[13] = tested on: Mast/stem cell growth factor receptor Kit (Homo sapiens), P10721 [V559D,T670I]; test: Inhibition of TEL fused c-KIT T670I/V559D double mutant (unknown origin) transfected in mouse BAF3 cells assessed as growth inhibition after 72 hrs by CCK8 assay; type: cell-based; procedure, shortened: as §1
Chain of Mast/stem cell growth factor receptor Kit (Homo sapiens), P10721 [V559D,T670I] (P10721 whole entry V559D/T670I, the tested form may be a part): as the sequence (P10721 whole entry T670I, the tested form may be a part) above, with V559D counted along it

[14] = tested on: Mast/stem cell growth factor receptor Kit (Homo sapiens), P10721 [V559G]; test: Inhibition of TEL fused c-KIT V559G mutant (unknown origin) transfected in mouse BAF3 cells assessed as growth inhibition after 72 hrs by CCK8 assay; type: cell-based; procedure, shortened: as §1
Chain of Mast/stem cell growth factor receptor Kit (Homo sapiens), P10721 [V559G] (P10721 whole entry V559G, the tested form may be a part): as the sequence (P10721 whole entry T670I, the tested form may be a part) above, with V559G, I670T counted along it

[15] = tested on: Mast/stem cell growth factor receptor Kit (Homo sapiens), P10721 [V654A]; test: Inhibition of TEL fused c-KIT V654A mutant (unknown origin) transfected in mouse BAF3 cells assessed as growth inhibition after 72 hrs by CCK8 assay; type: cell-based; procedure, shortened: as §1
Chain of Mast/stem cell growth factor receptor Kit (Homo sapiens), P10721 [V654A] (P10721 whole entry V654A, the tested form may be a part): as the sequence (P10721 whole entry T670I, the tested form may be a part) above, with V654A, I670T counted along it

[16] = tested on: Mast/stem cell growth factor receptor Kit (Homo sapiens), P10721 [D816H]; test: Inhibition of TEL fused c-KIT D816H mutant (unknown origin) transfected in mouse BAF3 cells assessed as growth inhibition after 72 hrs by CCK8 assay; type: cell-based; procedure, shortened: as §1
Chain of Mast/stem cell growth factor receptor Kit (Homo sapiens), P10721 [D816H] (P10721 whole entry D816H, the tested form may be a part): as the sequence (P10721 whole entry T670I, the tested form may be a part) above, with I670T, D816H counted along it

Compound | GI50 [1] [µM] | GI50 [2] [µM] | GI50 at 72 h [3] [µM] | other results
O=C(Nc1ccc2c(/C=C/c3ccccn3)n[nH]c2c1)c1ccc(Cl)c(C(F)(F)F)c1 | 1.71 | 2.97 | 1.71 | 
COc1cccc(NC(=O)CC(=O)Nc2ccc3c(/C=C/c4ccccn4)n[nH]c3c2)c1 | 0.234 | 2.74 | > 10 | 
O=C(CC(=O)Nc1ccc2cn[nH]c2c1)Nc1ccc(Cl)c(C(F)(F)F)c1 | 2.67 | > 10 | > 10 | 
O=C(CC(=O)Nc1ccc2c(/C=C/c3ccccn3)n[nH]c2c1)Nc1cc(F)cc(F)c1 | 0.399 | 1.87 | 4.24 | 
O=C(Nc1ccc(Cl)c(C(F)(F)F)c1)C1(C(=O)Nc2ccc3c(/C=C/c4ccccn4)n[nH]c3c2)CC1 | 0.23 | 1 | > 10 | 
O=C(CC(=O)Nc1ccc2c(/C=C/c3ccccn3)n[nH]c2c1)Nc1ccccc1 | 0.117 | 2.22 | 6.72 | RatioGI50 [4]: 19
CNC(=O)c1ccc(-c2n[nH]c3cc(NC(=O)CC(=O)Nc4ccc(Cl)c(C(F)(F)F)c4)ccc23)cc1 | 0.057 | 0.338 | > 10 | RatioGI50 [4]: 6
O=C(CC(=O)Nc1ccccc1F)Nc1ccc2c(/C=C/c3ccccn3)n[nH]c2c1 | 0.312 | 2.16 | 5.09 | 
CNC(=O)c1cncc(-c2n[nH]c3cc(NC(=O)CC(=O)Nc4ccc(Cl)c(C(F)(F)F)c4)ccc23)c1 | 4.84 | > 10 | > 10 | 
CN1CCN(c2ccc(-c3n[nH]c4cc(NC(=O)CC(=O)Nc5ccc(Cl)c(C(F)(F)F)c5)ccc34)cc2)CC1 | 0.012 | 0.025 | 1.35 | 
O=C(CC(=O)Nc1ccc2c(/C=C/c3ccccn3)n[nH]c2c1)Nc1cccc(C(F)(F)F)c1 | 0.086 | 0.216 | > 10 | 
O=C(CC(=O)Nc1ccc2c(/C=C/c3ccccn3)n[nH]c2c1)Nc1ccc(F)cc1 | 0.111 | 0.554 | 5.86 | 
O=C(CC(=O)Nc1ccc2c(/C=C/c3ccccn3)n[nH]c2c1)Nc1ccc(Cl)c(C(F)(F)F)c1 | 0.002 | 0.025 | 7.4 | RatioGI50 [4]: 12
Cn1cc(-c2n[nH]c3cc(NC(=O)CC(=O)Nc4ccc(Cl)c(C(F)(F)F)c4)ccc23)cn1 | 0.023 | 0.35 | > 10 | RatioGI50 [4]: 7 - 15
CN1CCN(Cc2ccc(-c3n[nH]c4cc(NC(=O)CC(=O)Nc5ccc(Cl)c(C(F)(F)F)c5)ccc34)cc2)CC1 | 0.012 | 0.019 | 0.911 | 
CN(C)c1cccc(NC(=O)CC(=O)Nc2ccc3c(/C=C/c4ccccn4)n[nH]c3c2)c1 | 0.594 | 3.87 | > 10 | 
O=C(CC(=O)Nc1ccc2c(/C=C/c3ccccn3)n[nH]c2c1)Nc1cccc(Br)c1 | 0.113 | 0.943 | 6.09 | 

Second part, led by results:

GI50 [1] [µM] | GI50 [2] [µM] | Compound | GI50 at 72 h [3] [µM] | other results
0.111 | 0.923 | O=C(CC(=O)Nc1ccc2c(/C=C/c3ccccn3)n[nH]c2c1)Nc1cccc(Cl)c1 | 3.61 | 
0.045 | 0.32 | O=C(CC(=O)Nc1ccc2c(-c3cccnc3)n[nH]c2c1)Nc1ccc(Cl)c(C(F)(F)F)c1 | > 10 | RatioGI50 [4]: 7 - 15
1.88 | > 10 | Cc1n[nH]c2cc(NC(=O)CC(=O)Nc3ccc(Cl)c(C(F)(F)F)c3)ccc12 | > 10 | 
3.18 | 5.5 | O=C(Cc1ccc(Cl)c(C(F)(F)F)c1)Nc1ccc2c(/C=C/c3ccccn3)n[nH]c2c1 | 3.79 | 
0.17 | 1.43 | Cc1cccc(NC(=O)CC(=O)Nc2ccc3c(/C=C/c4ccccn4)n[nH]c3c2)c1 | > 10 | 
6.17 | > 10 | CN1CCN(c2cccc(NC(=O)CC(=O)Nc3ccc4c(/C=C/c5ccccn5)n[nH]c4c3)c2)CC1 | > 10 | 
0.339 | 1.55 | NC(=O)c1cccc(-c2n[nH]c3cc(NC(=O)CC(=O)Nc4ccc(Cl)c(C(F)(F)F)c4)ccc23)c1 | > 10 | 
0.847 | 3.46 | O=C(CC(=O)Nc1cc(F)ccc1F)Nc1ccc2c(/C=C/c3ccccn3)n[nH]c2c1 | 5.08 | 
0.059 | 0.183 | Cc1ccc(-c2n[nH]c3cc(NC(=O)CC(=O)Nc4ccc(Cl)c(C(F)(F)F)c4)ccc23)cn1 | 4.91 | 
0.179 | 1.12 | O=C(CC(=O)Nc1ccc2c(-c3cccc(F)c3)n[nH]c2c1)Nc1ccc(Cl)c(C(F)(F)F)c1 | > 10 | 
0.108 | 0.105 | CNC(=O)c1ccccc1Sc1ccc2c(/C=C/c3ccccn3)n[nH]c2c1 [AXITINIB] |  | GI50 [5]: 2.02 µM; GI50 [6]: 0.406 µM; GI50 [7]: 0.007 µM; GI50 [8]: 1.72 µM; GI50 [9]: 0.156 µM; GI50 [10]: 0.012 µM; GI50 [11]: 0.005 µM; GI50 [12]: 0.013 µM; GI50 [13]: 0.129 µM; GI50 [14]: 0.002 µM; GI50 [15]: 0.014 µM; GI50 [16]: 1.82 µM
1.15 | 1.6 | O=C(Nc1ccc(Cl)c(C(F)(F)F)c1)Nc1ccc2c(/C=C/c3ccccn3)n[nH]c2c1 | 1.9 | 
1.3 | 2.95 | O=C(CC(=O)Nc1c(F)c(F)c(F)c(F)c1F)Nc1ccc2c(/C=C/c3ccccn3)n[nH]c2c1 | 3.68 | 
